Data from ChEMBL document CHEMBL1155998, “Design and synthesis of piperazinylpyrimidinones as novel selective 5-HT(2C) agonists” (Bioorg Med Chem Lett, 2009).

Tests used:
[1] = target: T1, 5-hydroxytryptamine receptor 2C (Homo sapiens, UniProt P28335); assay: Agonist activity at human recombinant 5HT2C receptor expressed in CHO K1 cells assessed as calcium mobilisation by FLIPR assay; type: functional, cell-based
T1 sequence (P28335 whole entry): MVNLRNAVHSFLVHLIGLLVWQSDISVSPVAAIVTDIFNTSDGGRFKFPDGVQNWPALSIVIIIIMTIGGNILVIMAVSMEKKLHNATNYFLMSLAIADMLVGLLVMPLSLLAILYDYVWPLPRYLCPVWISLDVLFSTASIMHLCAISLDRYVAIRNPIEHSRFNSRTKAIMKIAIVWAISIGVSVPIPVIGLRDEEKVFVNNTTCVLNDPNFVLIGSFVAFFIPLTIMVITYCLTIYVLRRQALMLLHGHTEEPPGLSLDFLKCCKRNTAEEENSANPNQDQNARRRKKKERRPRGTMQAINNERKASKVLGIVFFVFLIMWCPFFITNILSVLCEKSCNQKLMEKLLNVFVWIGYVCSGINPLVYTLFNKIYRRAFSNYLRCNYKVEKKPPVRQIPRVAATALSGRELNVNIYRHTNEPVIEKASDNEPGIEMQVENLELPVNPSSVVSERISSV
In short: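 Recombinant CHO K1 cells expressing the human 5-HT2C receptor. Agonism was read as a fluorescent calcium mobilisation signal in a FLIPR assay. Values were reported as EC50 and Emax (%).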

[2] = Lipophilicity, log Dof the compound at pH 7.4; type: physicochemical; settings: buffer
[3] = Intrinsic clearance in human liver microsomes; type: ADME, Microsome
[4] = target: T2, 5-hydroxytryptamine receptor 2C (Homo sapiens) (UniProt P28335); assay: Agonist activity at human recombinant 5HT2C receptor transfected in CHO K1 cells assessed as calcium mobilisation at 10 uM by FLIPR assay relative to serotonin; type: functional, cell-based
T2 sequence (whole entry): T1 sequence (P28335 whole entry)
In short: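 Recombinant CHO K1 cells stably expressing the human 5-HT2C receptor; agonist-induced calcium mobilisation read as a fluorescence signal on FLIPR. Potency reported as EC50 and efficacy as Emax (%).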

MDR1 (human) = assay: Efflux ratio, permeability from basolateral to apical over apical to basolateral side in MDCK cells expressing human MDR1 gene; type: ADME, cell-based, Canis lupus familiaris; settings: dog
[5] = target: T3, 5-hydroxytryptamine receptor 2A (Homo sapiens, UniProt P28223); assay: Agonist activity at human recombinant 5HT2A receptor transfected in CHO K1 cells assessed as calcium mobilisation at 10 uM by FLIPR assay; type: functional, cell-based
In short: (§1)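 Recombinant cell-based systems expressing the human 5-HT2A or 5-HT2B receptor. Agonist response was read as calcium mobilisation by FLIPR, with test compound at 10 μM. Results were reported as % agonism.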

[6] = target: T4, 5-hydroxytryptamine receptor 2B (Homo sapiens, UniProt P41595); assay: Agonist activity at human recombinant 5HT2B receptor transfected in CHO K1 cells assessed as calcium mobilisation at 10 uM by FLIPR assay; type: functional, cell-based; in short: as §1
[7] = target: D(3) dopamine receptor (Homo sapiens) (UniProt P35462); assay: Binding affinity to dopamine D3 receptor
[8] = target: 5-hydroxytryptamine receptor 4 (Homo sapiens) (UniProt Q13639); assay: Binding affinity to 5HT4E receptor
[9] = target: Beta-2 adrenergic receptor (Homo sapiens) (UniProt P07550); assay: Binding affinity to beta2 receptor
[10] = target: Muscarinic acetylcholine receptor M3 (Homo sapiens) (UniProt P20309); assay: Binding affinity to M3 receptor
[11] = Binding affinity to calcium ion channel at L-verapamil site
Canis familiaris [12] = assay: Increase of urethral pressure in iv dosed dog; type: functional, Canis lupus familiaris, Urethra
In short: (§2)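 Anaesthetised dogs, two animals, in a urethral function model. Compound was given by intravenous infusion. Peak urethral pressure was recorded as % increase, alongside measured free plasma concentrations.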

[13] = Ratio of drug level in CSF to free plasma in iv dosed dog; type: ADME, organism-based, Canis lupus familiaris; settings: in vivo
Canis familiaris [14] = assay: Free plasma concentration in iv dosed dog; type: ADME, organism-based, Canis lupus familiaris; settings: in vivo; in short: as §2
[15] = target: T3, 5-hydroxytryptamine receptor 2A; assay: Agonist activity at human recombinant 5HT2A receptor transfected in CHO K1 cells assessed as calcium mobilisation by FLIPR assay; type: functional, cell-based
[16] = target: T4, 5-hydroxytryptamine receptor 2B; assay: Agonist activity at human recombinant 5HT2B receptor transfected in CHO K1 cells assessed as calcium mobilisation by FLIPR assay; type: functional, cell-based
[17] = target: Voltage-gated inwardly rectifying potassium channel KCNH2 (Homo sapiens, UniProt Q12809); assay: Binding affinity to human ERG
[18] = target: 5-hydroxytryptamine receptor 1B (Homo sapiens) (UniProt P28222); assay: Binding affinity to 5HT1B receptor
5-hydroxytryptamine receptor 1B (Homo sapiens), sequence (P28222 whole entry): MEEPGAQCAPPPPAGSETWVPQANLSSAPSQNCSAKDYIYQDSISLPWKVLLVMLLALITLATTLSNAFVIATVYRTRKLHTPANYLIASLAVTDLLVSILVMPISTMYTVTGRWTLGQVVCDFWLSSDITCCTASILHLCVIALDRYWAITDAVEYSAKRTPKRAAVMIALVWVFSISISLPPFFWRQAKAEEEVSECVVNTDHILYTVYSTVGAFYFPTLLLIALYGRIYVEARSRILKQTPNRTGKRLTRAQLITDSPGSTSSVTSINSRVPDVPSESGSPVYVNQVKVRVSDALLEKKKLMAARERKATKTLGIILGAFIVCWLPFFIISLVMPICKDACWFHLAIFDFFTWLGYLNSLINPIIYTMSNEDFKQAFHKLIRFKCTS

T4 sequence (P41595 whole entry): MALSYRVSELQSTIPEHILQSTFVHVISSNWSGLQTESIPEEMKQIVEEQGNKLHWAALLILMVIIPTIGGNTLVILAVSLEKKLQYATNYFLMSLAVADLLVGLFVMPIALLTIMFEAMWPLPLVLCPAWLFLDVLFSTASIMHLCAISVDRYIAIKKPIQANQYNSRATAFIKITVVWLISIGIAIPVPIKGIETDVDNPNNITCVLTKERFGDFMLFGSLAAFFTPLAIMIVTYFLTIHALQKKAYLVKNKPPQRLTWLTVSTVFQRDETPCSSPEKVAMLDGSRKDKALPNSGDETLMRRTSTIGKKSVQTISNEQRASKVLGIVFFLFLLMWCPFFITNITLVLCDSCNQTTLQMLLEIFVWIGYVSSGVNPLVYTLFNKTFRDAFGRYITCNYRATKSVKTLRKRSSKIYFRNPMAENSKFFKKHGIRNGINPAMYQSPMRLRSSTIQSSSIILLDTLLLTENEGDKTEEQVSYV
T3 sequence (P28223 whole entry): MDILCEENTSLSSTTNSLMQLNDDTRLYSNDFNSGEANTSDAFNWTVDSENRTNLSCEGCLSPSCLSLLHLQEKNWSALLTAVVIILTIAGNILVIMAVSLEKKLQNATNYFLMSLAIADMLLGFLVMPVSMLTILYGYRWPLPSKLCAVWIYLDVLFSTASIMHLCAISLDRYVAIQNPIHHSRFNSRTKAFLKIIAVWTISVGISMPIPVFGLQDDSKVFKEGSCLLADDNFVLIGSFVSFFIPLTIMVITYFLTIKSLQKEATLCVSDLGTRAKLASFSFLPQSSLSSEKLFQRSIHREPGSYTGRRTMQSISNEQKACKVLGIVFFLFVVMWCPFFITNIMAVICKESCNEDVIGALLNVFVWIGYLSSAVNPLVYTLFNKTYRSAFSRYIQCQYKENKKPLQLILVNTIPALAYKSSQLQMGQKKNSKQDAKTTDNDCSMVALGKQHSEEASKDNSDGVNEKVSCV
D(3) dopamine receptor (Homo sapiens), sequence (P35462 whole entry): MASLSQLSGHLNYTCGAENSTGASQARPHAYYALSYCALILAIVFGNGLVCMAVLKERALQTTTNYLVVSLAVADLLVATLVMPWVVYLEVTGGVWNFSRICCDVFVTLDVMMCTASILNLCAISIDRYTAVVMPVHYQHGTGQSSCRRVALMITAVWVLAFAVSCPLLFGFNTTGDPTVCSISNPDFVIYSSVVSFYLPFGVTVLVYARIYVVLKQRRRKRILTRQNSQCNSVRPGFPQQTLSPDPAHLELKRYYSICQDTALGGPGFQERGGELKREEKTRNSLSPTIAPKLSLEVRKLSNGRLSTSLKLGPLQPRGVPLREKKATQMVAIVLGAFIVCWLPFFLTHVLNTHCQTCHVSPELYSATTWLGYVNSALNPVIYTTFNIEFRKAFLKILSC
Beta-2 adrenergic receptor (Homo sapiens), sequence (P07550 whole entry, looked up): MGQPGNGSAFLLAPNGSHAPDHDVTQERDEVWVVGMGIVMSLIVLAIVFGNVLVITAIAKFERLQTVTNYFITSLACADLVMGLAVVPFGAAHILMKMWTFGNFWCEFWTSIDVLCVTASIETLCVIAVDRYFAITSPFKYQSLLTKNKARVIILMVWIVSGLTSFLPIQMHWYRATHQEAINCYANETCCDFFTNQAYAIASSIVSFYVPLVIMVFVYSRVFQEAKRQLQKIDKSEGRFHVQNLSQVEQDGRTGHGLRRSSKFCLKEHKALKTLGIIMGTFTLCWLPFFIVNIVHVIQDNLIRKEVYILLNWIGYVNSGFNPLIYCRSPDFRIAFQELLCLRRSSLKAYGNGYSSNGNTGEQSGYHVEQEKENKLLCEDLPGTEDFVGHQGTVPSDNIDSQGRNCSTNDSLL
Muscarinic acetylcholine receptor M3 (Homo sapiens), sequence (P20309 whole entry, looked up): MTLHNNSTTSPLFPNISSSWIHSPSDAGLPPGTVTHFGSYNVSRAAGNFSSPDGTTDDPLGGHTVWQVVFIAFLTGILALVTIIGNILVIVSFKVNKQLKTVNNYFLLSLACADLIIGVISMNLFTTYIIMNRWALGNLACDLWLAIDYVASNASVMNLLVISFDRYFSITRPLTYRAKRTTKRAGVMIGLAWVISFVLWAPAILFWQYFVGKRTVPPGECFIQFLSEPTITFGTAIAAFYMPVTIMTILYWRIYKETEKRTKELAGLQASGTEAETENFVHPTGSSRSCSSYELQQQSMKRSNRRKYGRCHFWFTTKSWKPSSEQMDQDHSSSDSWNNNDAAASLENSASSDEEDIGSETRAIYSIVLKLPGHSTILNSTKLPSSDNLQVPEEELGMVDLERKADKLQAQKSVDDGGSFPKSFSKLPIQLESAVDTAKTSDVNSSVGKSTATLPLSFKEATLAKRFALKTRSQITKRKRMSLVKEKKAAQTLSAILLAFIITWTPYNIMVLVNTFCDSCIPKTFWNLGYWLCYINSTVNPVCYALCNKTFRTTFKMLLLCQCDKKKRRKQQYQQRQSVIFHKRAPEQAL
5-hydroxytryptamine receptor 4 (Homo sapiens), sequence (Q13639 whole entry): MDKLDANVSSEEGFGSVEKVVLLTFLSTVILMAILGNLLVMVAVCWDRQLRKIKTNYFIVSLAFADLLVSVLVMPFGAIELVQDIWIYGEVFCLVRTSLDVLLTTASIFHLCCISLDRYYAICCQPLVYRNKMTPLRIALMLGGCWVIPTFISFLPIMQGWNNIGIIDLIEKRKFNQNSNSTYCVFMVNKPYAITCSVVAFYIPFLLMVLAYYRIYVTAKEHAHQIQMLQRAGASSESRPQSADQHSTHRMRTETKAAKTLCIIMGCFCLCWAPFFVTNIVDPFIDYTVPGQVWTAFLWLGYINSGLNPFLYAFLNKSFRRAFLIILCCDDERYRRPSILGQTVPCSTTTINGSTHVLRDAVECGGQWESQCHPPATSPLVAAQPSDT
Voltage-gated inwardly rectifying potassium channel KCNH2, sequence (Q12809 whole entry): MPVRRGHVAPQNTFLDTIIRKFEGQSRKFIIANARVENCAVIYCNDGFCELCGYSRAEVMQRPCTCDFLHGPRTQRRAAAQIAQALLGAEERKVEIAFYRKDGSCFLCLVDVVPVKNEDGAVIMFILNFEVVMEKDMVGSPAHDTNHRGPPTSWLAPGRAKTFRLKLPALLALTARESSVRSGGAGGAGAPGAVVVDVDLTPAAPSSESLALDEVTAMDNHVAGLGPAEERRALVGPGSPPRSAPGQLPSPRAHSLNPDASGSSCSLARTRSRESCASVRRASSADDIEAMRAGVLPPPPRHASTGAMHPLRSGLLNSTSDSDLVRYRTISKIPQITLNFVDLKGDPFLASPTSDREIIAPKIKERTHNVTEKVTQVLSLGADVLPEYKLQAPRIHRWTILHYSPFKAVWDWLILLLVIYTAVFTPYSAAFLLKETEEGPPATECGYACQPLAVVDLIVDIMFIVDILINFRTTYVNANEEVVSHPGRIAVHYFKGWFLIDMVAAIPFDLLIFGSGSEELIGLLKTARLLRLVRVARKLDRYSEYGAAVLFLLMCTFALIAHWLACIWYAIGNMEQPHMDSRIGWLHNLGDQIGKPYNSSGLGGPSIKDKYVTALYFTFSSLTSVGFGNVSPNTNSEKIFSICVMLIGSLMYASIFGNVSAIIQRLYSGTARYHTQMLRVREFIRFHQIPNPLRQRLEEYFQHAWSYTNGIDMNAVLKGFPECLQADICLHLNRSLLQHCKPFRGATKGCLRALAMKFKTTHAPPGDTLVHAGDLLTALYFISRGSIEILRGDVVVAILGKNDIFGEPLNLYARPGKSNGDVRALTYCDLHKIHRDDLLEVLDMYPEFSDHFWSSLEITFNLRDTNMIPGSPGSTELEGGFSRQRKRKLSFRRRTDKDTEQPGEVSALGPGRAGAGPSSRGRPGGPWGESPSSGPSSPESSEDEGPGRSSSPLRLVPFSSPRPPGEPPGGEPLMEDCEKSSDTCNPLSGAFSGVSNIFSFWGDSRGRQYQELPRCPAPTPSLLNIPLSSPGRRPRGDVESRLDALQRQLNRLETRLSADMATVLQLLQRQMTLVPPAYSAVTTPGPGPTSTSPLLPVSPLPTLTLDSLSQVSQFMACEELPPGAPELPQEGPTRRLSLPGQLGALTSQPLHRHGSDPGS

Row | EC50 [1] | logD [2] | microsomal CLint [3] | Emax [4] | Activity [5] | Activity [6] | Structure (SMILES) | further results
1 | 21 nM | 1.6 | 24 µL/min/mg | 46% | 27% | < 5% | C[C@@H]1CNCCN1c1cc(=O)n(C)c(CCc2ccccc2Cl)n1 | efflux ratio (MDR1 (human)): 3.1
2 | 56 nM | 1 | 27 µL/min/mg | 83% | 58% | 46% | Cc1cc(=O)n(CCCOc2ccccc2Cl)c(N2CCNCC2)n1 | –
3 | 112 nM | 0.4 | < 7 µL/min/mg | 77% | – | – | CCn1c(COc2cccc(C#N)c2)nc(N2CCNCC2)cc1=O | –
4 | 319 nM | 0.3 | < 7 µL/min/mg | 63% | – | – | Cn1c(COc2cccc(C#N)c2)nc(N2CCNCC2)cc1=O | –
5 | 163 nM | 0.9 | 16 µL/min/mg | 84% | – | – | Cc1cc(=O)n(CCCOc2ccccc2)c(N2CCNC[C@H]2C)n1 | –
6 | 73 nM | 0.8 | 11 µL/min/mg | 61% | – | – | Cn1c(COc2ccccc2Cl)nc(N2CCNCC2)cc1=O | –
7 | 361 nM | 1 | < 7 µL/min/mg | 48% | – | – | Cn1c(COc2cc(F)ccc2Cl)nc(N2CCNCC2)cc1=O | –
8 | 493 nM | 1 | < 7 µL/min/mg | 66% | – | – | Cn1c(COc2cccc(Cl)c2)nc(N2CCNCC2)cc1=O | –
9 | 262 nM | 1.2 | – | 86% | – | – | Cc1cc(=O)n(CCCOc2cccc(Cl)c2)c(N2CCNCC2)n1 | –
10 | 103 nM | 1.4 | < 7 µL/min/mg | 46% | – | – | CCn1c(COc2cc(F)ccc2Cl)nc(N2CCNCC2)cc1=O | –
11 | 30 nM | 1.4 | 14 µL/min/mg | 72% | – | – | Cn1c(COc2ccccc2C(F)(F)F)nc(N2CCNCC2)cc1=O | –
12 | 228 nM | 0.8 | < 7 µL/min/mg | 60% | – | – | Cc1ccccc1OCc1nc(N2CCNCC2)cc(=O)n1C | –
13 | 64 nM | 1.8 | 29 µL/min/mg | 59% | 45% | 6% | C[C@@H]1CNCCN1c1cc(=O)n(C)c(CCc2ccccc2C(F)(F)F)n1 | –
14 | 46 nM | 1 | < 7 µL/min/mg | 84% | – | – | Cc1ccc(F)cc1OCc1nc(N2CCNCC2)cc(=O)n1C | –
15 | 21 nM | 1.9 | 30 µL/min/mg | 50% | 16% | < 5% | CCn1c(CCc2ccccc2Cl)nc(N2CCNCC2)cc1=O | efflux ratio (MDR1 (human)): 4.3
16 | 26 nM | 1.4 | 18 µL/min/mg | 59% | 50% | < 5% | Cc1ccccc1CCc1nc(N2CCNC[C@H]2C)cc(=O)n1C | efflux ratio (MDR1 (human)): 3.5
17 | 262 nM | 1 | < 7 µL/min/mg | 50% | 58% | < 5% | C[C@@H]1CNCCN1c1cc(=O)n(C)c(CCc2ccccc2)n1 | –
18 | 487 nM | 1.3 | – | 49% | – | – | Cn1c(COc2cccc(C(F)(F)F)c2)nc(N2CCNCC2)cc1=O | –
19 | 160 nM | 1.5 | < 7 µL/min/mg | 84% | – | – | Cc1ccc(Cl)cc1OCc1nc(N2CCNCC2)cc(=O)n1C | –
20 | 275 nM | 0.6 | < 7 µL/min/mg | 43% | 13% | < 5% | Cn1c(CCc2ccccc2)nc(N2CCNCC2)cc1=O | efflux ratio (MDR1 (human)): 3.4
21 | – | – | – | – | – | – | C[C@@H]1CNCCN1c1cc(=O)n(C)c(COc2ccccc2C(F)(F)F)n1 | Activity [7]: 480 nM; Activity [8]: > 1 µM; Activity [9]: > 1 µM; Activity [10]: > 1 µM; Activity [11]: > 1 µM; Activity (Canis familiaris [12]): 20%; Ratio [13]: 0.34; Cp (Canis familiaris [14]): 19 nM; EC50 [15]: > 1500 nM; EC50 [16]: > 10 µM; Ki [17]: > 13 µM; Activity [18]: 210 nM
22 | 26 nM | 1.6 | < 10 µL/min/mg | 59% | 76% | 13% | C[C@@H]1CNCCN1c1cc(=O)n(C)c(CCc2cccc(Cl)c2)n1 | efflux ratio (MDR1 (human)): 3.7
23 | 1020 nM | 0.7 | 26 µL/min/mg | 77% | 44% | 57% | Cc1cc(=O)n(CCCOc2ccccc2)c(N2CCNCC2)n1 | efflux ratio (MDR1 (human)): 1.6
24 | 96 nM | 1.2 | < 7 µL/min/mg | 59% | 57% | < 5% | Cn1c(CCc2cccc(Cl)c2)nc(N2CCNCC2)cc1=O | efflux ratio (MDR1 (human)): 4
25 | 77 nM | 0.45 | – | 92% | 39% | 35% | Cc1cc(=O)n(CCCOc2ccccc2F)c(N2CCNCC2)n1 | –
26 | 899 nM | – | – | 91% | – | – | Cc1cc(=O)n(CCCOc2ccc(Cl)cc2)c(N2CCNCC2)n1 | –

Row | Structure (SMILES) | EC50 [1] | logD [2] | microsomal CLint [3] | Emax [4] | Activity [5] | Activity [6] | further results
27 | Cn1c(COc2ccc(Cl)cc2)nc(N2CCNCC2)cc1=O | > 10000 nM | 0.8 | < 7 µL/min/mg | – | – | – | –
28 | Cn1c(COc2ccc(C(F)(F)F)cc2)nc(N2CCNCC2)cc1=O | > 10000 nM | 1.1 | 8 µL/min/mg | – | – | – | –
29 | Cc1cc(=O)n(CCCc2ccccc2)c(N2CCNCC2)n1 | > 10000 nM | – | – | – | – | – | –
30 | Cc1cc(=O)n(CCCOc2cccc(F)c2)c(N2CCNCC2)n1 | > 10000 nM | 0.8 | – | – | – | – | –
31 | C[C@@H]1CNCCN1c1ccc(=O)n(CCOc2ccccc2C(F)(F)F)n1 | 47 nM | 1.4 | 15 µL/min/mg | 45% | 50% | < 10% | efflux ratio (MDR1 (human)): 3.4
32 | Cc1cc(=O)n(CCCOCc2ccccc2)c(N2CCNCC2)n1 | > 10000 nM | – | – | – | – | – | –
33 | Cc1cc(=O)n(CCCOc2ccc(F)cc2)c(N2CCNCC2)n1 | > 10000 nM | 0.7 | – | – | – | – | –
34 | Cn1c(N2CCNCC2)nc(CCc2cccc(Cl)c2)cc1=O | > 10000 nM | 1.3 | < 7 µL/min/mg | – | – | – | –
